Data as given in article PMC12039533 (Journal of Food and Drug Analysis, 2025).

Tests used:
SRPK1 = SRPK1 (Homo sapiens, UniProt Q96SB4); experiment: HTRF KinEASE in vitro kinase assay; type: biochemical
Method in brief: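 Kinase activity was measured with the HTRF KinEASE STK/TK kit, and the TR-FRET signal was read on a multilabel microplate reader. Percent inhibition was calculated from the signal, and the IC50 was derived from these inhibition rates.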

FLT3 = molecular target: T1, FLT3 (Homo sapiens, UniProt P36888); experiment: HTRF KinEASE in vitro kinase assay; type: biochemical
T1 sequence (P36888 27-993): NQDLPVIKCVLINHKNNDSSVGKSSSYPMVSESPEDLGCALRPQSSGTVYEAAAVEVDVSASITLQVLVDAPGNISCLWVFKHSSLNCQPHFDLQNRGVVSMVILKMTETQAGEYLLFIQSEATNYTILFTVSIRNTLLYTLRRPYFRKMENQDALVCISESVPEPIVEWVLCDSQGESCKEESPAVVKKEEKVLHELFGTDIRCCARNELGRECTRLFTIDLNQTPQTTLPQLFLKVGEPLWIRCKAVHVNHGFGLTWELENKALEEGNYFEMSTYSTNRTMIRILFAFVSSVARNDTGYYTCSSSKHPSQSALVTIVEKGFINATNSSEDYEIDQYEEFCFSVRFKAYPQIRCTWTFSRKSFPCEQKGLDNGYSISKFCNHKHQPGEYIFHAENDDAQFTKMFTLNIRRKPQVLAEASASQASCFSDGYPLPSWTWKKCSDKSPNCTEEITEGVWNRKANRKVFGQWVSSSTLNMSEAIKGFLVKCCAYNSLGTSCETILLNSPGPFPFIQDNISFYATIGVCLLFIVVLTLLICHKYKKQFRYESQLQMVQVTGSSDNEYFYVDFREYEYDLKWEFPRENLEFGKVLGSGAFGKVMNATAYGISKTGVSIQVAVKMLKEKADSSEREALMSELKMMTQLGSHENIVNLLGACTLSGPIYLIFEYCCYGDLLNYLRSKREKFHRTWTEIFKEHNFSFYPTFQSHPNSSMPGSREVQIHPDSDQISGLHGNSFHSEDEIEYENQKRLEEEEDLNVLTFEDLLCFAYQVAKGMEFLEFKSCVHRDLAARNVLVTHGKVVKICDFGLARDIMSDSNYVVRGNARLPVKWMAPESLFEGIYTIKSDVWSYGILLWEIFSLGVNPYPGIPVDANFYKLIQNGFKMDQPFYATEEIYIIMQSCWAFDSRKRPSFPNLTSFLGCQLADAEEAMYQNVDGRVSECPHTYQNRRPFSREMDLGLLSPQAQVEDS

Sequence of SRPK1 (Q96SB4 whole entry): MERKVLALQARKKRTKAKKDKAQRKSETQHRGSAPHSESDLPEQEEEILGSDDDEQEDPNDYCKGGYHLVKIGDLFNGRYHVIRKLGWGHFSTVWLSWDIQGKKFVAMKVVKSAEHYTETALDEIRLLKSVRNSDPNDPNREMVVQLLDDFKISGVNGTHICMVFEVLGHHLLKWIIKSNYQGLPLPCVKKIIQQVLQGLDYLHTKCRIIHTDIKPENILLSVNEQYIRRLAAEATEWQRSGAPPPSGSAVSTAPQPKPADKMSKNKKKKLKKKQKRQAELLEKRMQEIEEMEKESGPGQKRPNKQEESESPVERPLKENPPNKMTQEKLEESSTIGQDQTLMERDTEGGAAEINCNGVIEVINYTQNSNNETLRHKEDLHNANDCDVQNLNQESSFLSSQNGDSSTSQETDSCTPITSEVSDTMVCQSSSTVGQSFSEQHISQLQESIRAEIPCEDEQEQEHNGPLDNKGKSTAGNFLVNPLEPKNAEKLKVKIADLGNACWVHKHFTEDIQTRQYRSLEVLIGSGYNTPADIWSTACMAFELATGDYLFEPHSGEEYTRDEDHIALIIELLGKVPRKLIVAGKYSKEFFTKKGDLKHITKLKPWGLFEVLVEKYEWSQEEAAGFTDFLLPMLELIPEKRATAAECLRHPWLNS

Question: Which results are given for `COc1cc(O)c(CC=C(C)C)c(O)c1C(=O)/C=C/c1ccc(O)cc1` [XN, Xanthohumol]?
Answer: IC50 (SRPK1): 370 ± 150 nM; IC50 (FLT3): 1510 ± 440 nM
